Assay results as given in ChEMBL document CHEMBL3286272, “Synthesis, biological, and biophysical studies of DAG-indololactones designed as selective activators of RasGRP” (Bioorg Med Chem, 2014).
Activity calls are given as the source filed them. The rule behind the calls is not given here.

What was measured:
Lipid bilayer = test: Binding affinity to […] embedded 9:1 DMPC/DMPG giant vesicle at 2.42 to 6.05 uM by fluorescence anisotropy method
How it was run: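 Giant vesicles (DMPC/DMPG 9:1, rapid evaporation, 0.1 M sucrose, 0.1 M KCl, 2 mM Tris pH 7.4) were loaded with DPH-TMA at 1.25 μM final for 30 min at room temperature. Compound from DMSO stock was added at 2.42 and 6.05 μM final. Anisotropy was read at 430 nm with 355 nm excitation.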

[1] = molecular target: T1, Protein kinase C epsilon type (Homo sapiens) (UniProt Q02156); test: Binding affinity to recombinant human YFP-tagged PKC-epsilon expressed in human LNCAP cells assessed as induction of protein translocation from plasma membrane to internal membrane at 10000 nM after 2 to 10 mins by confocal microscopic analysis; assay type: cell-based
T1 sequence (whole entry): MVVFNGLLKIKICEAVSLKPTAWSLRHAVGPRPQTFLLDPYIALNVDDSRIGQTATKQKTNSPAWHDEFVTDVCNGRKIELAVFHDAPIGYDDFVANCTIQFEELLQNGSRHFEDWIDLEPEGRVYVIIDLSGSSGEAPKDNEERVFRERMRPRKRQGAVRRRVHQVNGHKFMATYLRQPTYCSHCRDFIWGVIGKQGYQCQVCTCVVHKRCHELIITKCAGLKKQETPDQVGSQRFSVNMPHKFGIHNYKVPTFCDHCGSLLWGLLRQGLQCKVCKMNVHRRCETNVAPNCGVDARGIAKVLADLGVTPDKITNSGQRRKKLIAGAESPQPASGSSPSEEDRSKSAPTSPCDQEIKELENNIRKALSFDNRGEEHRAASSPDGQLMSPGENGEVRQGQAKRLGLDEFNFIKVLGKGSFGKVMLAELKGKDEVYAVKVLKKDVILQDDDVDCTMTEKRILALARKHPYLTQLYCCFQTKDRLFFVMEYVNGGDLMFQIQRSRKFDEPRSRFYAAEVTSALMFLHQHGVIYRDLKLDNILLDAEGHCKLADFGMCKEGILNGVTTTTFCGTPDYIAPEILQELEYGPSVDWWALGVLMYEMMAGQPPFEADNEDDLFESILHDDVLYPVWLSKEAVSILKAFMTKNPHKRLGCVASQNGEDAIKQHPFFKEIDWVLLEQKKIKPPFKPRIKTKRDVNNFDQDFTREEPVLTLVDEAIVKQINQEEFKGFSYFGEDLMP
How it was run: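 LNCaP cells were transiently transfected with human YFP-PKCε and imaged live by confocal microscopy 24 h later every 30 s for 30 min after 10 μM ligand. Membrane/cytoplasm intensity ratio from 4 μm2 regions was normalized to time 0. n = 3–6.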

Homo sapiens = species on record: Homo sapiens; test: Selectivity ratio of Ki for recombinant human PKC-alpha to Ki for recombinant RasGRP1 C1 domain (unknown origin)
[2] = molecular target: T2, RAS guanyl-releasing protein 1 (Homo sapiens, UniProt O95267); test: Displacement of [3H]PDBu from recombinant RasGRP1 C1 domain (unknown origin) after 10 mins by scintillation counting analysis in presence of phosphatidylserine
T2 sequence (O95267 whole entry): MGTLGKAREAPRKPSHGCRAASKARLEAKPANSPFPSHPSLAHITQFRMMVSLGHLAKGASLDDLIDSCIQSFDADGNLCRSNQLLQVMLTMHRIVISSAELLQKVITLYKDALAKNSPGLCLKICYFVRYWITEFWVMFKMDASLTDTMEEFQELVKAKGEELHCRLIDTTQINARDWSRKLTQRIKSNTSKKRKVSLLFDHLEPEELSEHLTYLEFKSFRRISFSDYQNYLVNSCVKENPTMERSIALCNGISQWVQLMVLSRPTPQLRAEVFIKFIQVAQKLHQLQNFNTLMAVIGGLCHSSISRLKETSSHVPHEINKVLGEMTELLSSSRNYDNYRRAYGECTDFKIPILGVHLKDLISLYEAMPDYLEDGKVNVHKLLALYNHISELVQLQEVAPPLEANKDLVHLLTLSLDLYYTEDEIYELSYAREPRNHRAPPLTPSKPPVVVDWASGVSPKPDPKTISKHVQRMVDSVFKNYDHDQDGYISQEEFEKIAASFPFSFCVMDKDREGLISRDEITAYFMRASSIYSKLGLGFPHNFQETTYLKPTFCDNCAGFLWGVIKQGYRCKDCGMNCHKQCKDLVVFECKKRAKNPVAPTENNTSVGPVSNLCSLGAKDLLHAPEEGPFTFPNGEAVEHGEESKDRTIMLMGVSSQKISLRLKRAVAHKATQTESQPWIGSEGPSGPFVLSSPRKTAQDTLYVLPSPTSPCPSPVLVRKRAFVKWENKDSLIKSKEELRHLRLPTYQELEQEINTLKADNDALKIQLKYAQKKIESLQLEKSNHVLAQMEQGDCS
How it was run: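 [3H]PDBu binding competition with 100 μg/ml phosphatidylserine present; PKCα and RasGRP1-C1 assayed at 37°C for stability. Values are mean ± SEM of triplicate independent experiments.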

[3] = molecular target: T3, Ras guanyl-releasing protein 3 (Homo sapiens) (UniProt Q8IV61); test: Binding affinity to recombinant human GFP-tagged RasGRP3 expressed in human LNCAP cells assessed as induction of protein translocation from plasma membrane to internal membrane at 10000 nM after 2 to 10 mins by confocal microscopic analysis; assay type: cell-based
T3 sequence (whole entry): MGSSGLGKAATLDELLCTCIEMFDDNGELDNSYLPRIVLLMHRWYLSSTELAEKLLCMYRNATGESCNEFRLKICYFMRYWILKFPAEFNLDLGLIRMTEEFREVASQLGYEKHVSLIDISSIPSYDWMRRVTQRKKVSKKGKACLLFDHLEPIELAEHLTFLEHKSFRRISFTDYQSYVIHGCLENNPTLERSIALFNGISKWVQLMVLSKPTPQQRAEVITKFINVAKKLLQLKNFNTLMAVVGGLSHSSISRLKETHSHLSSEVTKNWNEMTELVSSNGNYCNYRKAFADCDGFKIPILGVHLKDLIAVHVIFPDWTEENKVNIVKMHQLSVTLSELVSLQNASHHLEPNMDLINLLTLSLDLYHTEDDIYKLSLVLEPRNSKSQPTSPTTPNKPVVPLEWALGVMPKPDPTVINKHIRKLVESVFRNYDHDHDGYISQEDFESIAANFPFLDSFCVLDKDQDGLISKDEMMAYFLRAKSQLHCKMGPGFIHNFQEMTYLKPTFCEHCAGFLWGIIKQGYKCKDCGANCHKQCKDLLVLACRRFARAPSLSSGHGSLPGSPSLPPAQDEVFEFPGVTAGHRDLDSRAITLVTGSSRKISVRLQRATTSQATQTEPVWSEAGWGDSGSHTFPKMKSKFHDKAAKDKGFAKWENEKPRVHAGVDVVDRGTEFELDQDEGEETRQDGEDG
How it was run: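 LNCaP cells were transiently transfected with human GFP-PKCδ or GFP-RasGRP3 and imaged 24 h later by live confocal microscopy (488 nm excitation) every 30 s for 30 min after 10 μM ligand. Distribution was assessed from representative images. n = 3–6.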

Compound | Activity (Lipid bilayer) | Activity [1] | Ratio Ki (Homo sapiens) | Ki [2] | Activity [3]
CCCC(CCC)C(=O)OCC1(CO)C/C(=C\c2ccc3c(ccn3C)c2)C(=O)O1 (stereo not given) | inactive | Active | 24 | 0.41 nM | Active
CCCC(CCC)C(=O)OCC1(CO)C/C(=C\c2cccc3c2ccn3C)C(=O)O1 (stereo not given) | inactive | Active | 10 | 1.55 nM | Active
CCCC(CCC)C(=O)OCC1(CO)C/C(=C\c2cccc3ccn(C)c23)C(=O)O1 (stereo not given) | Active | Active | 19 | 0.69 nM | Active

Continued by falling Ki [2], values first:

Activity (Lipid bilayer) | Activity [1] | Ratio Ki (Homo sapiens) | Ki [2] | Activity [3] | Compound
Active | Active | 9 | 0.87 nM | Active | CCCC(CCC)C(=O)OCC1(CO)C/C(=C\c2ccc3ccn(C)c3c2)C(=O)O1 (stereo not given)
Active | Active | 65 | 0.25 nM | Active | CCCC(CCC)C(=O)OCC1(CO)C/C(=C\c2cn(C)c3ccccc23)C(=O)O1 (stereo not given)
